This note sets out measurements from ChEMBL document CHEMBL1681679, “Investigation of a novel molecular descriptor for the lead optimization of 4-aminoquinazolines as vascular endothelial growth factor receptor-2 inhibitors: application for quantitative structure-activity relationship analysis in lead optimization” (Bioorg Med Chem Lett, 2011).

Each structure is given as a SMILES string.

For experiment [1], the target named is T1, Vascular endothelial growth factor receptor 2 (Homo sapiens, UniProt P35968). The note with it: 25 uM.
Experiment [2] concerns the target T1, Vascular endothelial growth factor receptor 2. The experiment can be described thus: Inhibition of human recombinant His-tagged VEGFR2 assessed as […] absorption at 10 uM by ELISA assay in presence of 20 uM ATP. Put shortly:
(§1)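 Human N-terminal His6-tagged recombinant VEGFR2 kinase domain (aa790-end), 100 ng per well, with 20 μM ATP and 1.5 μM substrate peptide (final), in streptavidin-coated wells. Kinase buffer contains up to 1% DMSO. Read-out is ELISA absorbance at 450 nm. Each run includes blank, control, DMSO control and standard. Value is average percent inhibition at the stated final compound concentration, replicates assayed on separate days.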

The target is the same in experiment [3]. The experiment can be described thus: Inhibition of human recombinant His-tagged VEGFR2 assessed as […] absorption by ELISA assay in presence of 20 uM ATP.
Experiment [4] has the same target. The experiment can be described thus: Inhibition of human recombinant His-tagged VEGFR2 assessed as […] absorption at 20 uM by ELISA assay in presence of 20 uM ATP. Put shortly: as §1

T1 sequence (P35968 whole entry): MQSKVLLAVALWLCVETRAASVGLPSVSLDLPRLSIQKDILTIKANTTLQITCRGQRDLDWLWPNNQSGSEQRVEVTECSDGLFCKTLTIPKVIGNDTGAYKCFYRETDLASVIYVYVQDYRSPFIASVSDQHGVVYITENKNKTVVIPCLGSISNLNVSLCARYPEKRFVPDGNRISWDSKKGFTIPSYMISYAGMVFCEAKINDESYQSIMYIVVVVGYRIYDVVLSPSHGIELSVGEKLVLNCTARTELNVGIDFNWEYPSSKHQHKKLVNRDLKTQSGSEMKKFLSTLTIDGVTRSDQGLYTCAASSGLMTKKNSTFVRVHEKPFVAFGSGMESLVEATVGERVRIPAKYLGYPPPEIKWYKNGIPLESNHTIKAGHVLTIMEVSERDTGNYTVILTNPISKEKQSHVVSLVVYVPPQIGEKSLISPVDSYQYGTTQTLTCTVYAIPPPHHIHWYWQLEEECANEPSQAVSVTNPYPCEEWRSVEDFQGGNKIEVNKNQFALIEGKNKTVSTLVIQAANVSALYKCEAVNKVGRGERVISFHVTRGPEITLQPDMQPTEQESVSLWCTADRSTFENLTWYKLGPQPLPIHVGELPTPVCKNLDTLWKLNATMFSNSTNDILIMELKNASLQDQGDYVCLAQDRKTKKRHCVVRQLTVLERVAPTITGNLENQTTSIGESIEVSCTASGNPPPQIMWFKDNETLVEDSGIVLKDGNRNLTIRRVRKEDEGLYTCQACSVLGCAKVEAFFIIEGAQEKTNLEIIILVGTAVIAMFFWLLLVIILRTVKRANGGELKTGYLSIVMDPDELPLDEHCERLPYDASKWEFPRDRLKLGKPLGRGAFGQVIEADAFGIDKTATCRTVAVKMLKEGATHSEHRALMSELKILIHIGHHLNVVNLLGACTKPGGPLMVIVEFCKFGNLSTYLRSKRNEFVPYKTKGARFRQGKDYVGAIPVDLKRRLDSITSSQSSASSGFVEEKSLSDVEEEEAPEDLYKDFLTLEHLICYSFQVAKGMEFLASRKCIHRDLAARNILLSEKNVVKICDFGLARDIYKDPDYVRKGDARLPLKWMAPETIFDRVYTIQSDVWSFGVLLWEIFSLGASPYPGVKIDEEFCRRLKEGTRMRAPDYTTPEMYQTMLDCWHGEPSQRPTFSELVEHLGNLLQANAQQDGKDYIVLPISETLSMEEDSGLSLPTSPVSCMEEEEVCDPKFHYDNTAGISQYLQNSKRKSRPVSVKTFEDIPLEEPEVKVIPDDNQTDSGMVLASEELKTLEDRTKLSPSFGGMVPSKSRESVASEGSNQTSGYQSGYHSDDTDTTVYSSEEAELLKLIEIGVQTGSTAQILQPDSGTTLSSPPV

`COc1ccc(-c2cnc3c(-c4ccsc4)cnn3c2)cc1` gave an inhibition in experiment [1] of 46%.
`COc1cc2ncnc(Nc3ccc(Cl)cc3)c2cc1OC`: in experiment [2], the inhibition turned out to be 4%.
In the case of `COc1cc2ncnc(Nc3ccc(F)c(F)c3)c2cc1OC`, the inhibition in experiment [2] worked out at 5%.
For `COc1cc2ncnc(Nc3ccc(C)c(F)c3)c2cc1OC`, the inhibition in experiment [2] is 66%.
In the case of `COc1cc2ncnc(Nc3ccccc3)c2cc1OC`, the inhibition in experiment [2] came to 19%.
With `COc1cc2ncnc(NC3CCCCC3)c2cc1OC`, the inhibition in experiment [2] was found to be 17%.
Same read-out and setting: under `COc1cc2ncnc(NC(C)C)c2cc1OC` stands 13%.
Consider `Cc1cc(F)c(Nc2ncnc3cc(OCc4ccccc4)ccc23)cc1O`, for which the IC50 in experiment [3] was determined as 2 nM. Besides, the inhibition in experiment [4] worked out at 37%.
For the molecule `COc1cc2ncnc(Nc3ccc(C)c(Cl)c3)c2cc1OC`, the inhibition in experiment [2] stood at 9%.
With `COc1cc2ncnc(OC(C)C)c2cc1OC`, the inhibition in experiment [2] was 2%.
Take `CCOc1ncnc2cc(OC)c(OC)cc12`: in experiment [2], the inhibition worked out at 0%.
For `COc1cc2ncnc(Nc3ccc(F)cc3)c2cc1OC`, the inhibition in experiment [2] was determined as 6%.
